Test results reported in the M2OR odorant receptor database.
Numbering of substitutions follows the chain as printed.

What was measured:
Details in all cases: stereoisomer not certain
[1] = target: T1, OR11H2 (Homo sapiens) (UniProt Q8NH07)
T1 sequence (whole entry): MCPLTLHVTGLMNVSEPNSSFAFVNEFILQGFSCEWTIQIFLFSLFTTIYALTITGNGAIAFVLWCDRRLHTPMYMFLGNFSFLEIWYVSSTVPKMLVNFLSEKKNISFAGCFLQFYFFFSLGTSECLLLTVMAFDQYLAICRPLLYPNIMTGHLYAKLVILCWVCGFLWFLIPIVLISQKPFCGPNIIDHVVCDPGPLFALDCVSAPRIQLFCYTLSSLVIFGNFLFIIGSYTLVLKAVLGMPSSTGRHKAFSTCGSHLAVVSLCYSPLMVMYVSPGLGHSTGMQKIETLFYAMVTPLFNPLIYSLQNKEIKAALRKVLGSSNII
How it was run: (§1)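 Assay methods differ from source to source, frequently being transient luciferase assays in mammalian cell lines. For each receptor–molecule pair, the label responsive (active) applies when the original authors judged the measured signal statistically different from baseline, and non-responsive (inactive) applies otherwise.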

[2] = target: T2, OR11H4 (Homo sapiens) (UniProt Q8NGC9)
T2 sequence (whole entry): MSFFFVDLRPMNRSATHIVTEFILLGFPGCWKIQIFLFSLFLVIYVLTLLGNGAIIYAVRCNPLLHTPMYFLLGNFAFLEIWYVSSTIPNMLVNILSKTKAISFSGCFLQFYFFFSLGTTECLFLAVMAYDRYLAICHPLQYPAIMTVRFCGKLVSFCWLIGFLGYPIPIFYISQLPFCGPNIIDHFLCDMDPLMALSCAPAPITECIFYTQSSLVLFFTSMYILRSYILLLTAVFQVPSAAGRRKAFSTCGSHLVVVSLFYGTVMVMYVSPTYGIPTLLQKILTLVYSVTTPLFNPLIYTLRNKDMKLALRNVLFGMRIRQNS
How it was run: as §1

[3] = target: T3, OR11H6 (Homo sapiens) (UniProt Q8NGC7)
T3 sequence (whole entry): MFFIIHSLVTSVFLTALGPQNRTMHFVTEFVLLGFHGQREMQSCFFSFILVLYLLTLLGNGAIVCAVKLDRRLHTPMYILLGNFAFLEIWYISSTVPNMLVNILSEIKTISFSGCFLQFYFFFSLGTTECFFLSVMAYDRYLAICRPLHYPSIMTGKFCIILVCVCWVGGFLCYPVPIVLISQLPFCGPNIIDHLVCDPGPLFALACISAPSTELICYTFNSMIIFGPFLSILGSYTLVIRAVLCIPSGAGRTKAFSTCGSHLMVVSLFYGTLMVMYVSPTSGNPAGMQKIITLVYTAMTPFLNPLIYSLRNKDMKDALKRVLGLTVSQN
How it was run: as §1

[4] = target: T4, OR11L1 (Homo sapiens) (UniProt Q8NGX0)
T4 sequence (whole entry): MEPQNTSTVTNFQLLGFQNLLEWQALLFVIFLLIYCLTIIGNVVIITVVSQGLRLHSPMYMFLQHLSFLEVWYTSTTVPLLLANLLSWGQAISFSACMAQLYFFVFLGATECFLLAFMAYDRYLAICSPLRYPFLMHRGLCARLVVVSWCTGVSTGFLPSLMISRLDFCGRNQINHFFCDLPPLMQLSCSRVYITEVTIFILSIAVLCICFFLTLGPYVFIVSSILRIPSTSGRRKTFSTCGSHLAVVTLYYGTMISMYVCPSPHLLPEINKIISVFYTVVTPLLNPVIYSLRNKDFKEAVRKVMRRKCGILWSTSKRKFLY
How it was run: as §1

[5] = target: T5, OR12D2 (Homo sapiens) (UniProt P58182)
T5 sequence (whole entry): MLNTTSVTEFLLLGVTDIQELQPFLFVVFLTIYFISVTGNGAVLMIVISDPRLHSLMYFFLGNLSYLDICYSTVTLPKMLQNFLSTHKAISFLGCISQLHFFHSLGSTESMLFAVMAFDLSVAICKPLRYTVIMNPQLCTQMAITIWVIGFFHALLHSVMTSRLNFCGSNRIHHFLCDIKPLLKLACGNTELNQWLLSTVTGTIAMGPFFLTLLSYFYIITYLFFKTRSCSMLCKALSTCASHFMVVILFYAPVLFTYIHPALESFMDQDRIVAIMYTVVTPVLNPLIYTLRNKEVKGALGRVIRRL
How it was run: as §1

[6] = target: T6, OR12D3 (Homo sapiens) (UniProt Q9UGF7)
T6 sequence (whole entry): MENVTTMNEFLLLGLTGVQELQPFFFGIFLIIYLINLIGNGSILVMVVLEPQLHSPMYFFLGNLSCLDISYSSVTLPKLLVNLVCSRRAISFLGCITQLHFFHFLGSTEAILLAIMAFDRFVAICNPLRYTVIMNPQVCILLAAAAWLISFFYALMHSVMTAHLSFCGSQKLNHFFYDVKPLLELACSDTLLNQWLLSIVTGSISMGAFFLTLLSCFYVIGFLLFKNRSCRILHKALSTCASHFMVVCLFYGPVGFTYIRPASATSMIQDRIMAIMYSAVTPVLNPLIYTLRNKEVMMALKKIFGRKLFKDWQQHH
How it was run: as §1

[7] = target: T7, OR13A1 (Homo sapiens) (UniProt Q8NGR1)
T7 sequence (whole entry): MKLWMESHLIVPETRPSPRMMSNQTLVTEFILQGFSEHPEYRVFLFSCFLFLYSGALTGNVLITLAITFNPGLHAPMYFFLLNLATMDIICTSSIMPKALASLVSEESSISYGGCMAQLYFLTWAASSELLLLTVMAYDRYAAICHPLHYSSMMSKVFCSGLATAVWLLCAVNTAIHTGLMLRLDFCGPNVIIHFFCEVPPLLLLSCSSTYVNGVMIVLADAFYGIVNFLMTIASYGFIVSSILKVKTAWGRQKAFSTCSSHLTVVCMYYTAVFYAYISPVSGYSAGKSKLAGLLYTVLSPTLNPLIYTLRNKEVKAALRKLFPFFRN
How it was run: as §1

[8] = target: T8, OR13C2 (Homo sapiens) (UniProt Q8NGS9)
T8 sequence (whole entry): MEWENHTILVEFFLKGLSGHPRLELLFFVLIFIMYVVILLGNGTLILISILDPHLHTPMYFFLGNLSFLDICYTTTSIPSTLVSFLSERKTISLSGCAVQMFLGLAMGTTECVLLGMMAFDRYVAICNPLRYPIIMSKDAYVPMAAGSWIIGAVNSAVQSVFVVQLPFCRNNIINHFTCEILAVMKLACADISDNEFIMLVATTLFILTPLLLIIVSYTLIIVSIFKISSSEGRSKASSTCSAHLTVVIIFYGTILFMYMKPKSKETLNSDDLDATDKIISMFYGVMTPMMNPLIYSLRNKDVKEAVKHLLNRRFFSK
How it was run: as §1

[9] = target: T9, OR13C3 (Homo sapiens) (UniProt Q8NGS6)
T9 sequence (whole entry): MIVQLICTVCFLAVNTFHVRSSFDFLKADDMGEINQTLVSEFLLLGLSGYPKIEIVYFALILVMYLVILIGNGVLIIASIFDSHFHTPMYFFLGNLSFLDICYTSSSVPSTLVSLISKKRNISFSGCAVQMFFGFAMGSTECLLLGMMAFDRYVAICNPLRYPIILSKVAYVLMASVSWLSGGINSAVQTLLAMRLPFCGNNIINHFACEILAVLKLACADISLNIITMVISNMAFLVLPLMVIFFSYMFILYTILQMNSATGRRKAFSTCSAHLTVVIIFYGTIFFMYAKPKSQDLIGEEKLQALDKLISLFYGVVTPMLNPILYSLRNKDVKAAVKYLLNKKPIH
How it was run: as §1

[10] = target: T10, OR13C4 (Homo sapiens) (UniProt Q8NGS5)
T10 sequence (whole entry): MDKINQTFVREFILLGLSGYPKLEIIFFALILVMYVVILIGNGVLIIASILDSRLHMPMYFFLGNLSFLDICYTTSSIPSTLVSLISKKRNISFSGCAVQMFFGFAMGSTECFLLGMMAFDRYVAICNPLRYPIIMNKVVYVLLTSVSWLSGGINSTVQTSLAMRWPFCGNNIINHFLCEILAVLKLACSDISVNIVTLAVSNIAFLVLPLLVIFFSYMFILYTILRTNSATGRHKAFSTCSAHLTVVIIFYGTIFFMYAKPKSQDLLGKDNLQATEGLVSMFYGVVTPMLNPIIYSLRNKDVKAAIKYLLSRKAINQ
How it was run: as §1

[11] = target: T11, OR13C5 (Homo sapiens) (UniProt Q8NGS8)
T11 sequence (whole entry): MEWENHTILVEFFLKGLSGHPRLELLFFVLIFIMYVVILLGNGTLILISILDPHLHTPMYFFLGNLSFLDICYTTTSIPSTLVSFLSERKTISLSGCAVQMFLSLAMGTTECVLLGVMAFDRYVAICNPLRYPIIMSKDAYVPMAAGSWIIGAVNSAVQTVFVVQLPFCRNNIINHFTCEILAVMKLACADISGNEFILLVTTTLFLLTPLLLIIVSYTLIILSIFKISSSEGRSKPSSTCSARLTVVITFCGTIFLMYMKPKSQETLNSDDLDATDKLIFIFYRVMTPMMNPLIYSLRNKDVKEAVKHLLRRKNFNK
How it was run: as §1

[12] = target: T12, OR13C8 (Homo sapiens) (UniProt Q8NGS7)
T12 sequence (whole entry): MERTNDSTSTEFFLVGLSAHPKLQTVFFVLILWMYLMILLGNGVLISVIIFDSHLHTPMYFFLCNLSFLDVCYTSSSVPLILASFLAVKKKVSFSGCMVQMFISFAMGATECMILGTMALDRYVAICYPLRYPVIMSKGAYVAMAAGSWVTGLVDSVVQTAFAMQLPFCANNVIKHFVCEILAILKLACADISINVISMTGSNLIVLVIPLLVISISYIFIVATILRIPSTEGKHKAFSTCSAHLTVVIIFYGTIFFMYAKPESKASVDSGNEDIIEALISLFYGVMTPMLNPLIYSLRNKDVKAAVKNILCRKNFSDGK
How it was run: as §1

[13] = target: T13, OR13C9 (Homo sapiens) (UniProt Q8NGT0)
T13 sequence (whole entry): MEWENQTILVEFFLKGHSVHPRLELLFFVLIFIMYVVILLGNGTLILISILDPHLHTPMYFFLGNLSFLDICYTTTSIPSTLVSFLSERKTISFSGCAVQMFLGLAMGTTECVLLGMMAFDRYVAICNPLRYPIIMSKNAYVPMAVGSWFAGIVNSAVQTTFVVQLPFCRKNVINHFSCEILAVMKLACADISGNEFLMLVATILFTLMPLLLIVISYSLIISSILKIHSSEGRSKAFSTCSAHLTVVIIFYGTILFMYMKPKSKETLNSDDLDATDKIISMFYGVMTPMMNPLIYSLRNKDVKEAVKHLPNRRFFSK
How it was run: as §1

[14] = target: T14, OR13D1 (Homo sapiens) (UniProt Q8NGV5)
T14 sequence (whole entry): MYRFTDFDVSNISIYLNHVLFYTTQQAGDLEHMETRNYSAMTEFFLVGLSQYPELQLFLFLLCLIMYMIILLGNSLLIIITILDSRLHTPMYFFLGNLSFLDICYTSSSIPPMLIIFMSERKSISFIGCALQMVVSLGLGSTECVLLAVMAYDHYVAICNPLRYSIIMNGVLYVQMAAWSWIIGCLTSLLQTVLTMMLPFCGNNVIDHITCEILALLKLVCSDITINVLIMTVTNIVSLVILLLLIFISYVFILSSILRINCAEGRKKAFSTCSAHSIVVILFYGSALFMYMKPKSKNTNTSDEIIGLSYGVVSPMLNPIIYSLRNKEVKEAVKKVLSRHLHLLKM
How it was run: as §1

[15] = target: T15, OR13F1 (Homo sapiens) (UniProt Q8NGS4)
T15 sequence (whole entry): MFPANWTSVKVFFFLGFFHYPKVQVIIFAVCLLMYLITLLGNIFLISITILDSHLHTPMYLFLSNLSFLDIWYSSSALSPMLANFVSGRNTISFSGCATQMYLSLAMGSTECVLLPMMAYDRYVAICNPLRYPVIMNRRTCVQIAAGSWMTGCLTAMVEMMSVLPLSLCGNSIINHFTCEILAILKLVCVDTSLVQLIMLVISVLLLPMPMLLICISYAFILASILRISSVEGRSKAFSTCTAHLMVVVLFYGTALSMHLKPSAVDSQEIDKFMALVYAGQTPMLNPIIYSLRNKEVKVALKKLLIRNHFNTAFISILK
How it was run: as §1

[16] = target: T16, OR13G1 (Homo sapiens) (UniProt Q8NGZ3)
T16 sequence (whole entry): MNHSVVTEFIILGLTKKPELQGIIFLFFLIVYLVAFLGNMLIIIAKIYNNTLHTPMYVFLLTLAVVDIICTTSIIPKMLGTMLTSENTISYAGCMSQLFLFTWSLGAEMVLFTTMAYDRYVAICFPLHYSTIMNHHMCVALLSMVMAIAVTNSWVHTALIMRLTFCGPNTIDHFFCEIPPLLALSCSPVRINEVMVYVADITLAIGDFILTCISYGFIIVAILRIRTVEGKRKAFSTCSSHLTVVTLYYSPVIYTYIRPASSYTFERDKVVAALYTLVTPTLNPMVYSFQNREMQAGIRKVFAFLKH
How it was run: as §1

[17] = target: T17, OR11H12 (Homo sapiens) (UniProt B2RN74)
T17 sequence (whole entry): T1 sequence (whole entry) with H7Q, S33T, I49T, R68W, Y156C, K181M, L199R, P269S
How it was run: as §1

| Compound | odorant receptor agonist call [1] | odorant receptor agonist call [2] | odorant receptor agonist call [3] | odorant receptor agonist call [4] | odorant receptor agonist call [5] | odorant receptor agonist call [6] | odorant receptor agonist call [7] | odorant receptor agonist call [8] | odorant receptor agonist call [9] | odorant receptor agonist call [10] | odorant receptor agonist call [11] | odorant receptor agonist call [12] | odorant receptor agonist call [13] | odorant receptor agonist call [14] | odorant receptor agonist call [15] | odorant receptor agonist call [16] | odorant receptor agonist call [17] |
| --- | --- | --- | --- | --- | --- | --- | --- | --- | --- | --- | --- | --- | --- | --- | --- | --- | --- |
| CC(CO)CS (stereo not drawn) | inactive | inactive | inactive | inactive | inactive | inactive | inactive | inactive | inactive | inactive | active | inactive | inactive | inactive | inactive | inactive | – |
| CC1=NC(C)C(C)S1 (stereo not drawn) | inactive | inactive | inactive | inactive | inactive | inactive | inactive | inactive | inactive | inactive | inactive | inactive | inactive | inactive | inactive | inactive | inactive |
